According to ChEMBL document CHEMBL2010709, “Pinophilins A and B, inhibitors of mammalian A-, B-, and Y-family DNA polymerases and human cancer cell proliferation” (J Nat Prod, 2012):

How the values were obtained:
A549 = assay: Growth inhibition of human A549 cells after 24 hrs by WST-1 assay; type: functional; conditions: A549, 24 h
Outline: (§1)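 Cancer cells were grown in McCoy's 5A with 10% FBS and penicillin/streptomycin, 37 °C, 5% CO2. Cells were seeded at 1 × 10^4 per well, cultured 12 h, then given compound (10 mM DMSO stock diluted in medium, 0.5% DMSO) for 24 h. WST-1 was added for 4 h and absorbance read at 450/630 nm. GI50 given as mean ± SE, five independent experiments.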

BALL-1 = assay: Growth inhibition of human BALL-1 cells after 24 hrs by WST-1 assay; type: functional; conditions: BALL-1, 24 h; outline: as §1
HCT-116 = assay: Growth inhibition of against human HCT116 cells after 24 hrs by WST-1 assay; type: functional; conditions: HCT-116, 24 h; outline: as §1
HeLa = assay: Growth inhibition of human HeLa cells after 24 hrs by WST-1 assay; type: functional; outline: as §1
NUGC-3 = assay: Growth inhibition of human NUGC3 cells after 24 hrs by WST-1 assay; type: functional; conditions: NUGC-3, 24 h; outline: as §1
[1] = Growth inhibition of HDF cells after 72 hrs by WST-1 assay; type: cell-based; conditions: human
Outline: (§2)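 Normal cells (HDF, HUVEC) were grown in Eagle's MEM with 4.5 g/L glucose, 10% FCS, 5 mM L-glutamine and penicillin/streptomycin, 37 °C, 5% CO2. Cells were seeded at 1 × 10^4 per well, cultured 12 h, then exposed to compound (0.5% DMSO final) for 72 h. Viability was read by WST-1 at 450/630 nm. GI50 given as mean ± SE of five experiments.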

[2] = Growth inhibition of HUVEC cells after 72 hrs by WST-1 assay; type: cell-based; conditions: human; outline: as §2

Nc1ccn([C@@H]2O[C@H](CO)[C@@H](O)[C@@H]2O)c(=O)n1 [CYTARABINE]
GI50 (A549): 200 nM
GI50 (BALL-1): 80 nM
GI50 (HCT-116): 120 nM
GI50 (HeLa): 180 nM
GI50 (NUGC-3): 250 nM
GI50 at 72 h [1]: 250 nM
GI50 at 72 h [2]: 230 nM
